Drawing on ChEMBL document CHEMBL1140939, “A series of 2,4-disubstituted quinolines as a new class of allosteric enhancers of the adenosine A3 receptor” (J Med Chem, 2009), this text covers Activity and Emax for 19 compounds.

For assay [1], the target named is T1, Adenosine receptor A3 (Homo sapiens) (UniProt P0DMS8).
T1 sequence (whole entry): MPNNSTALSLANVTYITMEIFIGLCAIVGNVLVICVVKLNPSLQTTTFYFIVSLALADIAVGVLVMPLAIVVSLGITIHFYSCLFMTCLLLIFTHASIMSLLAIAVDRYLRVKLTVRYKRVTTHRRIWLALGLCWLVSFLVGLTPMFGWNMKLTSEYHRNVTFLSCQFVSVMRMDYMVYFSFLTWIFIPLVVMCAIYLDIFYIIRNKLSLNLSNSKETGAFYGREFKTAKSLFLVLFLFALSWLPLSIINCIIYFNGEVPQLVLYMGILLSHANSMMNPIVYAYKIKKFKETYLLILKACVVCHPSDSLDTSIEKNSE
Kind of assay: Displacement of [125I]AB-MECA from human adenosine A3 receptor expressed in CHO cells at 10 uM. In kind it is cell-based. The procedure, abridged: (§1)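 Equilibrium binding on CHO membranes with human A1 (20 µg protein, 60 min) or A3 (10 µg, 120 min) at 25 °C. Buffer 50 mM Tris-HCl pH 8.0, 10 mM MgCl2, 1 mM EDTA, 0.01% CHAPS. Test ligand 10 µM with ~0.1 nM 125I-AB-MECA. Nonspecific binding with 10 µM DPCPX (A1) or 100 µM R-PIA (A3). Filtration, then γ-counting.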
In general terms: Loss of bound radioactivity is the signal in a displacement assay; it reports binding, not function.

Assay [2] has as its target T2, Adenosine receptor A1 (Homo sapiens) (UniProt P30542).
T2 sequence (whole entry): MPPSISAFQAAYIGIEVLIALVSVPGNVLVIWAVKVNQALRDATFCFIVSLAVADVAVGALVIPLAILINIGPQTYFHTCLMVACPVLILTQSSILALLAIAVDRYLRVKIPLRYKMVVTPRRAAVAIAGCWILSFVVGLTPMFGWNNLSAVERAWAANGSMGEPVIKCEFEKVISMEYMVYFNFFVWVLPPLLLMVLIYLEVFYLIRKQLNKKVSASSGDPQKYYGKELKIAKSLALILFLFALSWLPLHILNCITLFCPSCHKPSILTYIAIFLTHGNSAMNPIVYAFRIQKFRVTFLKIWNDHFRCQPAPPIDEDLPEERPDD
In words: Displacement of [125I]AB-MECA from human adenosine A1 receptor expressed in CHO cells at 10 uM. In kind it is cell-based. In short, it runs like this: as §1

The target in assay [3] is Adenosine receptor A2a (Homo sapiens) (UniProt P29274). In words: Displacement of [3H]ZM241385 from human adenosine A2A receptor expressed in HEK293 cells at 10 uM. The format is cell-based. The procedure, abridged: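 HEK293 membranes with human A2A (30 µg protein) incubated 120 min at 25 °C in 50 mM Tris-HCl pH 7.4 with ~1.7 nM [3H]ZM241385 and 10 µM test ligand. Nonspecific binding defined by 100 µM CGS 21680. Filtration, then liquid scintillation counting.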
Sequence of Adenosine receptor A2a (Homo sapiens) (P29274 whole entry): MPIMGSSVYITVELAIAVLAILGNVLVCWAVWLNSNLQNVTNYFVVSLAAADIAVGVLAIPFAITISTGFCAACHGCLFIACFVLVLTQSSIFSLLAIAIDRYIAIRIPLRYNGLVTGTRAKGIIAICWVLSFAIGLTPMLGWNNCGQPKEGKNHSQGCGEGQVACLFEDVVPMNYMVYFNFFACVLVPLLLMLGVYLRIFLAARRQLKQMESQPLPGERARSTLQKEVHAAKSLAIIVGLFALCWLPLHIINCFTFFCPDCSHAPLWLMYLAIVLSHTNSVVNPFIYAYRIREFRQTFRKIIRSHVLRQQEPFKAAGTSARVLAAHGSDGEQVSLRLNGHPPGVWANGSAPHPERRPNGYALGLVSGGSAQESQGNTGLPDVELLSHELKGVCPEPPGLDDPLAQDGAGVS

For assay [4], the target named is T1, Adenosine receptor A3 (Homo sapiens). In words: Binding affinity to human adenosine A3 receptor expressed in CHO cells assessed as enhancement of C1IB-MECA-induced displacement of [125I]AB-MECA from receptor at 10 uM after 120 mins relative to control.
In assay [5] the target is T3, Adenosine receptor A2b (Homo sapiens) (UniProt P29275).
T3 sequence (whole entry): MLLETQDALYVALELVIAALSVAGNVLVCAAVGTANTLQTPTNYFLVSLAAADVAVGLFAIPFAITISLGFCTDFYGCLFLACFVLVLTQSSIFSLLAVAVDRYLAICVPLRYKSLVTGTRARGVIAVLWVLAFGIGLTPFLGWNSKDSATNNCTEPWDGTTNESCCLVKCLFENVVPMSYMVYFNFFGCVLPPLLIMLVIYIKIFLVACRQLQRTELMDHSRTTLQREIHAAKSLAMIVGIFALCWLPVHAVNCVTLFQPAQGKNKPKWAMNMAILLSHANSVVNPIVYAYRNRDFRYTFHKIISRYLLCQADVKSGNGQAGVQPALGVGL
In words: Displacement of [3H]MRS1754 from human adenosine A2B receptor expressed in CHO cells at 10 uM. In kind it is cell-based. The procedure, abridged: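 CHO membranes expressing human A2B (20 µg protein) with ~1.2 nM [3H]MRS1754 and 10 µM test ligand, 60 min at 25 °C, in 50 mM Tris-HCl pH 7.4 with 0.1% CHAPS. Nonspecific binding with 1 mM NECA. Filtration, then scintillation counting.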

Assay [6] addresses T2, Adenosine receptor A1 (Homo sapiens). Kind of assay: Binding affinity to human adenosine A1 receptor expressed in CHO cells assessed as enhancement of DPCPX-induced displacement of [125I]AB-MECA from receptor at 10 uM after 90 mins relative to control. The format is cell-based. In short, it runs like this:
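CHO membranes expressing human A1 (20 µg) or A3 (10 µg) preincubated with ~0.1 nM 125I-AB-MECA at 25 °C, 60 min (A1) or 120 min (A3), in 50 mM Tris-HCl pH 8.0, 10 mM MgCl2, 1 mM EDTA, 0.01% CHAPS. Dissociation started with 10 µM DPCPX (A1) or 10 µM Cl-IB-MECA (A3), with or without modulator. Bound ligand read at 90 min (A1) or 120 min (A3); control = 100%. Two assays in duplicate.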

Assay [7] addresses T1, Adenosine receptor A3 (Homo sapiens). Kind of assay: Intrinsic activity at human adenosine A3 receptor expressed in CHO cells assessed as increase in C1IB-MECA-stimulated inhibition of forskolin-induced cAMP release at 10 uM by TR-FRET assay. The format is functional, cell-based. In short, it runs like this:
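Forskolin-stimulated cAMP in CHOhA3 cells (~5000/well). Cl-IB-MECA concentration range given with or without 10 µM modulator in stimulation buffer (PBS, 5 mM Hepes pH 7.4, 0.1% BSA, 50 µM rolipram, 50 µM cilostamide), 15 min at room temperature. Forskolin 1 µM added, 30 min at room temperature. TR-FRET cAMP read-out. 100% = cAMP with 10 µM Cl-IB-MECA, 0% = forskolin alone. Three assays in duplicate.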
A general note: TR-FRET usually uses a lanthanide donor and a delayed reading to cut background.

Take `COc1ccc(Nc2cc(NC(=O)C3CCCC3)c3ccccc3n2)cc1`: the Activity in assay [1] worked out at 9%; in assay [2] it was 24%; in assay [3], 19%; in assay [4], 134%; in assay [5] it was 35%; in assay [6], 94%.

For the compound `O=C(Nc1cc(Nc2ccccc2)nc2ccccc12)c1ccco1`, the Activity in assay [1] stood at 92%; in assay [2], 73%; in assay [3] it was 95%; in assay [4], 100%; in assay [5], 60%; in assay [6], 68%.

On to `O=C(Nc1cc(Nc2ccccc2)nc2ccccc12)C1CCCC1`, for which the Activity in assay [1] was 33%; in assay [2], 49%; in assay [3] it was 34%; in assay [4], 145%; in assay [5], 61%; in assay [6] it was 104%.

Regarding `Cc1ccc(Nc2cc(NC(=O)C3CCCCC3)c3ccccc3n2)cc1`, the Activity in assay [1] is -3%; in assay [2], 63%; in assay [3], -3%; in assay [4], 220%; in assay [5], 64%; in assay [6], 121%.

`O=C(Nc1cc(Nc2ccc3cn[nH]c3c2)nc2ccccc12)C1CCCC1`: the Activity in assay [1] turned out to be 52%; in assay [2] it was 61%; in assay [3], 56%; in assay [4], 102%; in assay [5], 90%; in assay [6], 72%.

On to `O=C(Nc1cc(Nc2ccccc2)nc2ccccc12)C1CCCCC1`, for which the Activity in assay [1] came out at 21%; in assay [2] it was 17%; in assay [3] it was 5%; in assay [4], 210%; in assay [5] it was 26%; in assay [6], 70%.

Regarding `O=C(Nc1cc(Nc2ccc(Cl)c(Cl)c2)nc2ccccc12)c1ccccc1`, the Activity is 11% in assay [1]; 23% in assay [2]; -20% in assay [3]; 112% in assay [4]; 37% in assay [5]; 102% in assay [6].

Take `O=C(Nc1cc(NC2CCCC2)nc2ccccc12)C1CCCC1`: the Activity amounted to 42% in assay [1]; 80% in assay [2]; 72% in assay [3]; 114% in assay [4]; 14% in assay [5]; 107% in assay [6].

As to `Cc1ccc(Nc2cc(NC(=O)C3CCCC3)c3ccccc3n2)cc1`, the Activity in assay [1] is 27%; in assay [2], 52%; in assay [3], 35%; in assay [4], 165%; in assay [5], 63%; in assay [6], 115%.

`O=C(Nc1cc(Nc2ccc3c(c2)CCC3)nc2ccccc12)C1CCCC1`: the Activity in assay [1] came to 36%; in assay [2], 47%; in assay [3], 14%; in assay [4], 147%; in assay [5] it was 62%; in assay [6] it was 90%.

Consider `Clc1ccc(Nc2nc3ccccc3c3nc(C4CCCCC4)[nH]c23)cc1Cl`, for which the Activity in assay [1] stood at 3%; in assay [2] it was 39%; in assay [3] it was 16%; in assay [4] it was 229%; in assay [5], 41%; in assay [6], 120%. In addition, the maximum response (Emax) in assay [7] was found to be 286%.

Take `O=C(Nc1cc(Nc2ccc3c(c2)CCC3)nc2ccccc12)C1CCCCC1`: the Activity in assay [1] worked out at 10%; in assay [2], 20%; in assay [3], 19%; in assay [4] it was 217%; in assay [5] it was 42%; in assay [6], 118%.

In the case of `O=C(Nc1cc(Nc2ccc(Cl)c(Cl)c2)nc2ccccc12)C1CCCC1`, the Activity in assay [1] is 26%; in assay [2], 17%; in assay [3] it was -74%; in assay [4] it was 169%; in assay [5], -50%; in assay [6], 125%.

Turning to `O=C(Nc1cc(Nc2ccc(Cl)c(Cl)c2)nc2ccccc12)C1CCC1`, the Activity was 41% in assay [1]; 22% in assay [2]; 38% in assay [3]; 149% in assay [4]; 51% in assay [5]; 72% in assay [6].

Turning to `O=C(Nc1cc(Nc2ccc(Cl)c(Cl)c2)nc2ccccc12)C1CCCCC1`, the Activity in assay [1] was 12%; in assay [2], 12%; in assay [3] it was -19%; in assay [4], 249%; in assay [5] it was 17%; in assay [6], 94%. Besides, the maximal response (Emax) in assay [7] worked out at 223%.

Regarding `O=C(Nc1cc(Nc2ccccc2)nc2ccccc12)C1CCC1`, the Activity in assay [1] was found to be 73%; in assay [2], 76%; in assay [3], 79%; in assay [4] it was 119%; in assay [5] it was 66%; in assay [6] it was 79%.

With `O=C(Nc1cc(Nc2ccccc2)nc2ccccc12)c1ccccc1`, the Activity in assay [1] was determined as 46%; in assay [2], 64%; in assay [3], 75%; in assay [4] it was 100%; in assay [5] it was 76%; in assay [6], 77%.

`O=C(Nc1cc(Nc2ccc(Cl)c(Cl)c2)nc2ccccc12)c1ccco1`: the Activity in assay [1] is 15%; in assay [2], 11%; in assay [3], 10%; in assay [4], 96%; in assay [5] it was 13%; in assay [6], 69%.

Turning to `O=C(Nc1cc(NCc2ccccc2)nc2ccccc12)C1CCCC1`, the Activity in assay [1] stood at 34%; in assay [2] it was 34%; in assay [3] it was 49%; in assay [4], 107%; in assay [5] it was 28%; in assay [6], 77%.

The Emax is the size of the effect at its maximum, as opposed to the concentration needed.
